Measured values collected from several papers.
Compare with care: the assays were run in different laboratories.
Target: Rhodopsin kinase GRK7 (GRK7, Homo sapiens, UniProt Q8WTQ7)
One construct used (Q8WTQ7 1-553): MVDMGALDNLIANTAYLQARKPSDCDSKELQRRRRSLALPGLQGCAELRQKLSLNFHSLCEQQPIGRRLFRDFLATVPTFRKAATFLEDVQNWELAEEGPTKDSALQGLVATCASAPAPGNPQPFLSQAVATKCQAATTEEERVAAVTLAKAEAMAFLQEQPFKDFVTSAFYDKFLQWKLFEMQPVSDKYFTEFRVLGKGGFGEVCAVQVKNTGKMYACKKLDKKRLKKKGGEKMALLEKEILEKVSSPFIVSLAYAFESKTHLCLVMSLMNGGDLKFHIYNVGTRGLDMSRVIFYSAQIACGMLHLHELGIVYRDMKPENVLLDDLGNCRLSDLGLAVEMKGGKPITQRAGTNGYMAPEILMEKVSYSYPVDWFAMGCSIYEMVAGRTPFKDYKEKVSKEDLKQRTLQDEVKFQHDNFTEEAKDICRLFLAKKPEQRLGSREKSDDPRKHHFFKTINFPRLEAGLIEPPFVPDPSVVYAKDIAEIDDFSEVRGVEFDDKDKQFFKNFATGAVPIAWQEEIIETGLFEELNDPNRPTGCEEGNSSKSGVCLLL

| Compound | test | conditions | quantity | value |
| --- | --- | --- | --- | --- |
| O=C(Nc1cnn(-c2csc(C(=O)NC3COC3)c2)c1)Nc1c(F)cccc1Cl | enzyme activity, inhibitor | 5 µM | remaining activity | 94% |
| CC(C)(C)c1nc(-c2cccc(NS(=O)(=O)c3c(F)cccc3F)c2F)c(-c2ccnc(N)n2)s1 | enzyme activity, inhibitor, radiometric | 1 µM | remaining activity | 76% |
| O=C1NC(=O)c2cc(Nc3ccc(F)cc3)c(Nc3ccc(F)cc3)cc21 | cell-free assay | 0.5 µM | remaining signal | 106% |
| CCCOc1ccc(OC)c(F)c1C(=O)c1ccc(C(=O)N[C@@H]2CNC[C@H]2NC(=O)c2ccc3[nH]ncc3c2)cc1 | enzyme activity, inhibitor | 10 µM | remaining activity | 107% |
| CS(=O)(=O)c1cc(C2(NC(=O)c3cncc4c3cnn4-c3ccc(F)cc3)CC2)ccn1 | cell-free assay, competition with immobilised ligand | 1 µM | remaining binding | 96% |
| Cc1ccc(C(=O)Nc2ccc(CN3CCN(C)CC3)c(C(F)(F)F)c2)cc1C#Cc1cnc2cccnn12 | enzyme activity, inhibitor | 23.5 nM | remaining activity | 94% |
| CC(C)(O)[C@H]1CC[C@H](Nc2ccc3ncc(-c4cccc(C(F)(F)F)c4)n3n2)CC1 | enzyme activity, inhibitor | 1 µM | remaining activity | 38% |
| CCCOc1ccc([C@H]2[C@H](C(=O)O)[C@@H](c3ccc4c(c3)OCO4)CN2CC(=O)Nc2c(CC)cccc2CC)cc1 | cell-free assay, competition with immobilised ligand | 1 µM | remaining binding | 100% |
| Cc1ccc(NC(=O)c2ccc(C)c(C(F)(F)F)c2)cc1C#Cc1nn(C2CCC(O)CC2)c2ncnc(N)c12 (centres unmarked) | cell-free assay | 10 µM | remaining signal | 101% |
| O=C1Nc2ccc(Cl)cc2C1=Cc1cc(Cl)c(O)c(Cl)c1 | cell-free assay | 0.5 µM | remaining signal | 97.3% |
| Cc1c(NC(=O)c2cc(C(N)=O)nc3cc(F)ccc23)c(C(F)(F)F)nn1Cc1ccc(C#N)cc1 | cell-free assay, competition with immobilised ligand | 1 µM | remaining binding | 75% |
| CN1CC(Oc2cnc(C#N)cc2-c2ccn3nc(NC(=O)C4CC4)cc3c2)C1 | enzyme activity, inhibitor | 1 µM | inhibition | -8% |
| Cc1sc(C(=O)NC2COC2)cc1-n1cc(NC(=O)Nc2c(F)cccc2Cl)cn1 | enzyme activity, inhibitor | 10 µM | remaining activity | 99.9% |
| CC1=C(C#N)C(c2ccc3c(c2)c(NC(=O)c2ccccc2C)nn3C)C(C#N)=C(C)N1 | cell-free assay, competition with immobilised ligand | 1 µM | remaining binding | 70% |
| COc1cc(Cl)c(C(=O)N[C@@H](CN[C@H]2CC[C@@H](N)CC2)Cc2ccc(C#N)cc2)cc1-c1ccc(CN[C@H](C)c2ccc(C)cc2)o1 | enzyme activity, inhibitor | 1 µM | remaining activity | 102% |
| Cc1nc(Cc2cccc(C(F)(F)F)c2)sc1-c1ccc(C(N)=O)nc1 | cell-free assay, competition with immobilised ligand | 1 µM | remaining binding | 100% |
| COc1cc2ncnc(Nc3ccc(Oc4ccccc4)c(C)c3C)c2cc1OC | enzyme activity, inhibitor | 1 µM | inhibition | 0% |
